A short description of assay [1]: RPL19A-GFP modulators, yeast TOR pathway, confirmation, cell-based, S. cerevisiae, flow cytometry, cherry picks, mother/daughter gates (AID 2270;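 active means GFP response below 50% of the DMSO control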). The conditions noted are these: S. cerevisiae RPL19A-GFP strain, 3 h, at 10 µM, stronger effect = lower value, 100 = same GFP as DMSO wells. On the technique in general: Flow cytometry measures light scatter and fluorescence of single cells or particles in a stream.

Assay [2] can be described thus: LAP4-GFP expression modulators in yeast, confirmation, cell-based, cherry picks, flow cytometry, mother/daughter gates (AID 2271;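 active means GFP response above 150% of the DMSO control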;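 further: ratio of sample to DMSO plate mean so 100% equals DMSO level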). The conditions noted are these: S. cerevisiae LAP4-GFP strain, 3 h, at 10 µM, stronger effect = higher value, 100 means same as DMSO control. The method in brief: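 System – GFP-fusion yeast strain · Amount – 0.2 OD600 cells · Buffer or medium – SC growth medium · Dosing – single test-compound dose, 10 µM final · Schedule – 3 h treatment at 30 °C with rotation · Detection – GFP by flow cytometry · Read-out – per-gate (all, mother, daughter) GFP response vs DMSO · Benchmarks – positive rapamycin (400 ng/mL), negative DMSO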

A short description of assay [3]: modulators of MEP2-GFP levels in yeast, confirmation, S. cerevisiae, flow cytometry GFP, cherry picks (AID 2272;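 active means GFP response above 150% of the DMSO control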;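 further: ratio of well signal to plate DMSO mean so 100% equals DMSO level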). The conditions noted are these: S. cerevisiae MEP2-GFP strain, 3 h, at 10 µM, stronger effect = higher value.
Assay [4] is described as follows: AGP1-GFP expression modulators, hit retest, confirmation, cell-based, flow cytometry, S. cerevisiae, cherry picks (AID 2273).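 Further: median GFP channel fluorescence over the whole cell population gate.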 The conditions noted are these: S. cerevisiae AGP1-GFP strain, 3 h, at 10 µM.
The nature of assay [5]: modulators of CIT2-GFP expression in yeast, confirmation, S. cerevisiae, GFP fusion, cherry picks, mother/daughter gates (AID 2274). The conditions noted are these: S. cerevisiae CIT2-GFP strain, flow cytometry, 3 h, at 10 µM, stronger effect = higher value.
[6] abbreviates: measured here: daughter cell gate.
The mark [7] stands for this setting: measured here: mother cell gate.
[8] abbreviates: measured here: daughter cell gate response.
Setting [9] is: measured here: mother cell gate response.

The source made the active and inactive calls.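 How the source made its calls, unless noted: active means GFP response above 150% of the DMSO level; inconclusive means fewer than 70 events counted for a yeast strain; inactive means the rest.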

For the molecule `O=C(/C=C/c1ccc(F)cc1)NC(=S)NNC(=O)c1cnccn1`, the GFP response vs DMSO in assay [1] was 108% (inactive); in assay [1] (setting [6]), 89.8%; in assay [1] (setting [7]) it was 105%; in assay [3] it was 132% (inactive). The GFP response relative to DMSO in assay [2] is 313% (active); in assay [2] (setting [8]) it was 146%; in assay [2] (setting [9]), 301%. Also, the GFP response, % of DMSO in assay [4] is 83.4% (inactive); in assay [5], 124% (inactive); in assay [5] (setting [6]), 101%; in assay [5] (setting [7]), 113%.
With `Cc1cc(N2CCC(C)CC2)n2ncc(-c3ccccc3)c2n1`, the GFP response vs DMSO is 99.9% (inactive) in assay [1], 98.7% in assay [1] (setting [6]), 100% in assay [1] (setting [7]) and 97.8% (inactive) in assay [3]. Also, the GFP response relative to DMSO in assay [2] is 96.2% (inactive); in assay [2] (setting [8]) it was 94.1%; in assay [2] (setting [9]) it was 98.3%. Moreover, the GFP response, % of DMSO in assay [4] was 101% (inactive); in assay [5], 102% (inactive); in assay [5] (setting [6]) it was 99.7%; in assay [5] (setting [7]), 101%.
Take `COc1ccc(-c2csc(Nc3ncccc3C)n2)cc1`: the GFP response vs DMSO is 95.6% (inactive) in assay [1], 92.1% in assay [1] (setting [6]), 95.3% in assay [1] (setting [7]) and 98.3% (inactive) in assay [3]. The GFP response relative to DMSO in assay [2] was 107% (inactive); in assay [2] (setting [8]) it was 104%; in assay [2] (setting [9]), 109%. For the same molecule, the GFP response, % of DMSO in assay [4] is 88.6% (inactive); in assay [5] it was 103% (inactive); in assay [5] (setting [6]) it was 105%; in assay [5] (setting [7]), 99.7%.
Regarding `CCCn1c(=O)c(C(=O)NCc2ccc(OC)c(OC)c2)c(O)c2ccccc21`, the GFP response vs DMSO in assay [1] was 98% (inactive); in assay [1] (setting [6]), 97.6%; in assay [1] (setting [7]), 97.6%; in assay [3], 107% (inactive). The GFP response relative to DMSO is 102% (inactive) in assay [2], 102% in assay [2] (setting [8]) and 103% in assay [2] (setting [9]). The GFP response, % of DMSO is 95% (inactive) in assay [4], 101% (inactive) in assay [5], 97.2% in assay [5] (setting [6]) and 101% in assay [5] (setting [7]).
For `O=[N+]([O-])c1ccc(Sc2nc3ccccc3o2)c([N+](=O)[O-])c1`, the GFP response vs DMSO in assay [1] was 93.5% (inactive); in assay [1] (setting [6]) it was 93.4%; in assay [1] (setting [7]), 92%; in assay [3], 114% (inactive). Moreover, the results for the GFP response relative to DMSO in assay [2], in assay [2] (setting [8]) and in assay [2] (setting [9]) were 157% (active), 151% and 158%, respectively. Moreover, the GFP response, % of DMSO in assay [4] is 96% (inactive); in assay [5], 108% (inactive); in assay [5] (setting [6]), 109%; in assay [5] (setting [7]) it was 100%.
`O=C(Nc1ccccc1)c1ccccc1O`: the GFP response vs DMSO is 96.7% (inactive) in assay [1], 97.3% in assay [1] (setting [6]), 95.6% in assay [1] (setting [7]) and 99.3% (inactive) in assay [3]. For the same molecule, the results for the GFP response relative to DMSO in assay [2], in assay [2] (setting [8]) and in assay [2] (setting [9]) were 114% (inactive), 107% and 114%, respectively. The GFP response, % of DMSO is 97.3% (inactive) in assay [4], 93.1% (inactive) in assay [5], 95.8% in assay [5] (setting [6]) and 92.6% in assay [5] (setting [7]).
Consider `CCCc1nnc(NC(=O)c2nc(S(=O)(=O)Cc3ccc(C)cc3)ncc2Cl)s1`, for which the GFP response vs DMSO in assay [1] is 98.9% (inactive); in assay [1] (setting [6]), 97.6%; in assay [1] (setting [7]) it was 94%; in assay [3], 103% (inactive). The values for the GFP response relative to DMSO in assay [2], in assay [2] (setting [8]) and in assay [2] (setting [9]) were 106% (inactive), 102% and 104%, respectively. Also, the GFP response, % of DMSO in assay [4] was 103% (inactive); in assay [5], 112% (inactive); in assay [5] (setting [6]), 106%; in assay [5] (setting [7]), 108%.
Regarding `Cc1ccc(N2C(=O)CC(Sc3ncn[nH]3)C2=O)cc1C` (centres undefined), the GFP response vs DMSO is 106% (inactive) in assay [1], 111% in assay [1] (setting [6]), 101% in assay [1] (setting [7]) and 109% (inactive) in assay [3]. Also, the GFP response relative to DMSO is 137% (inactive) in assay [2], 133% in assay [2] (setting [8]) and 140% in assay [2] (setting [9]). The GFP response, % of DMSO is 100% (inactive) in assay [4], 104% (inactive) in assay [5], 112% in assay [5] (setting [6]) and 97.3% in assay [5] (setting [7]).
Take `Cc1ccc(C(=O)c2c3ccccc3[n+]([O-])n2CCC(=O)O)cc1`: the GFP response vs DMSO in assay [1] was 66.2% (inactive); in assay [1] (setting [6]), 70.6%; in assay [1] (setting [7]), 63.3%; in assay [3], 104% (inactive). The GFP response relative to DMSO in assay [2] is 102% (inactive); in assay [2] (setting [8]), 101%; in assay [2] (setting [9]), 105%. In addition, the GFP response, % of DMSO is 105% (inactive) in assay [4], 99.3% (inactive) in assay [5], 96.4% in assay [5] (setting [6]) and 99.1% in assay [5] (setting [7]).
`CC(C)CC[n+]1ccccc1/C=C/c1ccc(N(C)C)cc1`: the GFP response vs DMSO in assay [1] was 98.2% (inactive); in assay [1] (setting [6]), 94.9%; in assay [1] (setting [7]) it was 95.5%; in assay [3], 126% (inactive). In addition, the GFP response relative to DMSO in assay [2] was 107% (inactive); in assay [2] (setting [8]) it was 108%; in assay [2] (setting [9]), 107%. The GFP response, % of DMSO in assay [4] was 107% (inactive); in assay [5], 115% (inactive); in assay [5] (setting [6]) it was 119%; in assay [5] (setting [7]), 113%.
As to `COC(=O)c1ccc(Cn2cc(/C=C\[N+](=O)[O-])c3ccccc32)o1`, the GFP response vs DMSO was 103% (inactive) in assay [1], 104% in assay [1] (setting [6]), 102% in assay [1] (setting [7]) and 106% (inactive) in assay [3]. Further, the GFP response relative to DMSO in assay [2] was 122% (inactive); in assay [2] (setting [8]) it was 115%; in assay [2] (setting [9]), 127%. Moreover, the GFP response, % of DMSO is 98.2% (inactive) in assay [4], 96.4% (inactive) in assay [5], 100% in assay [5] (setting [6]) and 92.1% in assay [5] (setting [7]).
As to `CCOC(=O)c1cc(S(=O)(=O)N2CCN(C(=O)OCC)CC2)cn1C`, the GFP response vs DMSO in assay [1] was 101% (inactive); in assay [1] (setting [6]), 99%; in assay [1] (setting [7]) it was 101%; in assay [3], 107% (inactive). Also, the GFP response relative to DMSO was 105% (inactive) in assay [2], 100% in assay [2] (setting [8]) and 107% in assay [2] (setting [9]). The GFP response, % of DMSO in assay [4] is 95.7% (inactive); in assay [5], 100% (inactive); in assay [5] (setting [6]), 99.7%; in assay [5] (setting [7]), 102%.
Turning to `CCNC(=O)/C(C#N)=C/c1c(N(Cc2ccccc2)Cc2ccccc2)nc2ccccn2c1=O`, the GFP response vs DMSO is 101% (inactive) in assay [1], 101% in assay [1] (setting [6]), 102% in assay [1] (setting [7]) and 110% (inactive) in assay [3]. Further, the GFP response relative to DMSO in assay [2] was 102% (inactive); in assay [2] (setting [8]), 101%; in assay [2] (setting [9]), 103%. Moreover, the GFP response, % of DMSO in assay [4] is 99.3% (inactive); in assay [5] it was 105% (inactive); in assay [5] (setting [6]), 108%; in assay [5] (setting [7]), 104%.
On to `Cc1cccn2c(=O)c(/C=C(\C#N)C(N)=O)c(N3CCN(Cc4ccc5c(c4)OCO5)CC3)nc12`, for which the GFP response vs DMSO is 101% (inactive) in assay [1], 101% in assay [1] (setting [6]), 102% in assay [1] (setting [7]) and 101% (inactive) in assay [3]. In addition, the GFP response relative to DMSO in assay [2] was 101% (inactive); in assay [2] (setting [8]), 103%; in assay [2] (setting [9]), 101%. Moreover, the GFP response, % of DMSO in assay [4] was 100% (inactive); in assay [5], 110% (inactive); in assay [5] (setting [6]), 110%; in assay [5] (setting [7]) it was 112%.

For the origin of these results see PubChem BioAssay.
